Screening results from PubChem.
This is a sample that favours compounds with a hit; in the whole collection about 5.1% have one here.
M1 agonist – M1 muscarinic receptor agonists, primary screen, CHO-M1 cells, Fluo-4 calcium, agonist mode. actives 3% (n = 64,000). B-score at 10 µM. Fluo-4 calcium fluorescence; hits give high values;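 active means fluorescence rise, raw or as B-score row- and column-corrected plate score, outside the 99.7% band of its plate's samples, either direction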
tolC growth inh – growth inhibitors of E. coli tolC mutant, primary screen, strain BW25113 ΔtolC::kan, 384-well | OD615 | actives 2.2% (n = 65,000) | growth inhibition, % at 10 µM (by protocol);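 active means growth inhibition at or above a cutoff equal to the mean over every tested compound plus 3 SD, cut at about 60% in these data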;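 further: growth measured after 20 h incubation at 37 °C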
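Material: E. coli BW25113 ΔtolC::kan, tolC deletion mutant strain. Measure: percent growth inhibition. Schedule: 37 °C, 20 h exposure. Doses: single-point testing at 10 µM. Signal: A615 absorbance measurement. Buffer or medium: kanamycin-containing LB broth (50 µg/mL).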
BAP1 inh – inhibitors of BAP1 deubiquitinase, primary screen, biochemical, Ub-AMC fluorescence, kinetic; Ubiquitin carboxyl-terminal hydrolase BAP1 (Homo sapiens), Q92560; calls only at 20 µM; recombinant BAP1, Ub-AMC hydrolysis fluorescence kinetic; hits give low values; actives 0.48% (n = 72,000); AID 436, 2006;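 active means activity remaining at or below 50% of control, provided the compound also passes the data quality filters; inactive means the rest, including low values that fail the filters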
M1 antag – antagonists of rat M1 muscarinic receptor | Muscarinic acetylcholine receptor M1 (Rattus norvegicus), P08482 | B-score at 10 µM | actives 3.4% (n = 64,000) | CHO-M1 cells, Fluo-4 calcium, ACh EC80 antagonist mode; hits give low values;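 active means calcium fluorescence response, raw or row-and-column corrected B-score, differing from the plate sample mean either way at a set confidence level, mostly lower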
Target sequence (P08482 whole entry, looked up): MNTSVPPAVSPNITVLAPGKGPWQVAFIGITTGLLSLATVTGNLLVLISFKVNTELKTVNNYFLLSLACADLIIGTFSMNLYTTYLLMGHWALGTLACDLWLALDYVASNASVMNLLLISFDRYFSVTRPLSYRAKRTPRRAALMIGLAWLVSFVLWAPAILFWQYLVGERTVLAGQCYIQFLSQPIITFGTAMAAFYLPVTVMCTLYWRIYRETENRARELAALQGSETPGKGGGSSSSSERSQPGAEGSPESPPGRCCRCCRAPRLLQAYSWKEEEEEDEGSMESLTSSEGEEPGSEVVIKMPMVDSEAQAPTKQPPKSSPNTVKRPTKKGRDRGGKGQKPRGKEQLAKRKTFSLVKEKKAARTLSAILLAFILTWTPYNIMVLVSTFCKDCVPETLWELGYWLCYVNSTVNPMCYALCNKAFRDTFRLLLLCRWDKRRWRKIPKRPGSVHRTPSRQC
Hsp90 block – tumor Hsp90 inhibitors, primary screen, cell lysate, fluorescence polarization, NCI-N417 lysate; Heat shock protein HSP 90-alpha (Homo sapiens), P07900; Cy3B-geldanamycin FP displacement; inhibition, % at 30 µM; actives 0.35% (n = 64,000); AID 429, 2006;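 active means inhibition above 50%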
E coli WT exp – growth inhibitors of wild-type E. coli, primary screen, strain BW25113, expanded library, OD600; growth inhibition, % at 100 µM; actives 0.15% (n = 98,000); OD600 absorbance;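 active means growth inhibition above about 50% at one test dose, limit read from the data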;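 further: growth measured after 20 h incubation at 37 °C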
Hits are given with their value; i = inactive; nt = not tested or not shown; + = active, no number.

SMILES	M1 agonist	tolC growth inh	BAP1 inh	M1 antag	Hsp90 block	E coli WT exp
COC(=O)c1ccc(NC(=O)CN2CCN(c3cccc(Cl)c3)CC2)cc1	i	75	i	i	i	i
O=S(=O)(c1ccccc1)c1nc(-c2ccco2)oc1N1CCCCCC1	i	82	i	i	i	i
COc1ccc(-c2noc(C)c2-c2ccc3ccccc3n2)c(O)c1	i	96	i	i	i	i
Oc1cc2c(c(Cl)c1O)CCNCC2c1ccccc1 (stereo not given)	nt	nt	i	nt	82	nt
N#Cc1cn(Cc2cccc(Cl)c2)c2ccccc12	i	97	i	i	i	i
CCOC(=O)CCc1c(C)c2ccc(OCc3nn[nH]n3)cc2oc1=O	nt	i	nt	nt	i	i
CCCCn1nnnc1NCc1cccnc1	i	i	i	i	i	i
CCOC(=O)C(C)Sc1nc(-c2cccs2)ccc1C#N (stereo not given)	i	i	i	i	i	i
CCOC(=O)c1sc2nc(CC(=O)OC)nc(N3CCN(c4ccccn4)CC3)c2c1C	i	66	nt	i	i	i
COc1ccc(-c2nnc(SCc3cc(C)cc(C)c3)o2)cc1	i	69	i	i	i	i
CN1CCN(CCCNC(=O)Cn2ncc3c4ccccc4n(C)c3c2=O)CC1	i	i	i	i	i	i
Cn1c(=O)c2c(nc(N3CCCCC3)n2CCSc2nc3ccccc3o2)n(C)c1=O	i	nt	i	i	i	nt
COC(=O)c1ccccc1NC(=O)c1cc2nc(-c3cccs3)cc(C(F)(F)F)n2n1	nt	nt	i	nt	nt	nt
CCOC(=O)C1(Nc2nccs2)Sc2ccccc2NC1=O (stereo not given)	i	i	i	i	i	i
CCn1c2ccccc2c2nnc(SCc3ccccc3)nc21	i	73	i	i	i	i
CCOC(=O)NCC(C#CCN(CC)CC)N(CC)CC (stereo not given)	i	i	i	i	i	i
COc1ccc(-c2cc(C(=O)N3CC4(C)CC3CC(C)(C)C4)no2)cc1 (stereo not given)	i	65	i	i	i	i
O=C(NCCOc1ccccc1Cl)c1ccc2ccccc2n1	nt	nt	i	nt	nt	nt
CCOc1cc(C)c(C(C)C)cc1S(=O)(=O)N1CC(C)OC(C)C1 (stereo not given)	i	68	i	i	i	i
O=C(CSc1nnc(Cc2cc(=O)[nH]c(=O)[nH]2)n1-c1ccccc1)NCC1CCCO1 (stereo not given)	i	i	i	i	89	i
COc1ccc(CN(CCC(c2ccccc2)c2ccc3c(c2)OCO3)C(C)=O)cc1 (stereo not given)	nt	nt	i	nt	nt	nt
COCCn1nnnc1C(C(C)C)N(Cc1ccccc1)Cc1cc2cc(OC)ccc2[nH]c1=O (stereo not given)	i	76	i	i	i	i
COc1ccc(OC(C)C(=O)Nc2ccc(OC)cc2OC)cc1 (stereo not given)	nt	nt	i	nt	nt	nt
Brc1ccc(CNc2ccc3c(c2)ncn3-c2ccccc2)cc1	nt	nt	i	nt	nt	nt
CC(C)N=c1cc2n(-c3ccc(Cl)cc3)c3ccccc3nc-2cc1Nc1ccc(Cl)cc1	i	i	nt	i	98	nt
SMILES	M1 agonist	tolC growth inh	BAP1 inh	M1 antag	Hsp90 block	E coli WT exp
O=C(Nc1nnc(-c2ccccc2)o1)c1nc2ccccc2s1	i	73	i	i	i	nt
Cc1cccc(Cn2c(=O)n(Cc3ccco3)c(=O)c3ccccc32)c1	i	91	i	i	i	i
CSCc1nnc(NC(=O)c2ccc(S(=O)(=O)N(CC(C)C)CC(C)C)cc2)o1	i	99	i	i	i	i
CN1[C@@H](CC(=O)c2ccccc2)CCC[C@H]1C[C@H](O)c1ccccc1	34	i	i	-8.4	i	nt
Cc1cc(=O)[nH]c(SCC(=O)N2CCCCCC2)n1	i	i	i	i	i	i
C=CCNc1ncnc2c1[nH]c1ccccc12	i	i	nt	i	i	77
CS(=O)(=O)c1nc(-c2ccc(Br)cc2)cc(-c2ccccc2)c1C#N	nt	nt	nt	nt	nt	i
CCOC(=O)N1CCN(c2nc(-c3ccc(F)cc3)cs2)CC1	i	92	i	i	i	i
Cc1nnc(NC(=O)c2ccc3ccccc3c2)o1	i	i	nt	i	nt	50
CCOC(=O)CCc1c(C)nc2c(c(C)nn2C(C)(C)C)c1C	i	i	i	2.6	i	i
CC1(C)CC(=O)C(Sc2ccc(Br)cc2)=C(OC(=O)c2ccco2)C1	nt	nt	i	nt	nt	nt
CCOC(=O)C1=C(C)NC2=C(C(=O)CC(c3ccc(Cl)cc3)C2)C1c1ccc(N(CC)CC)cc1 (stereo not given)	nt	nt	i	nt	nt	nt
CCOC(=O)c1c(NC(=O)CN2C(=O)c3cccc4cccc(c34)C2=O)sc(C)c1C	nt	nt	i	nt	nt	nt
CCCOc1ccc(C2NC(=O)NC(C)=C2C(=O)OCCc2ccccc2)cc1 (stereo not given)	nt	nt	i	nt	nt	nt
c1ccc(-c2oc3ncnc(NCCN4CCOCC4)c3c2-c2ccccc2)cc1	i	65	i	i	i	i
CCCOc1ccc2oc(=O)c3c(c2c1)CCCN3C(=O)CN1CCc2ccccc2C1	i	77	i	i	i	i
CCOc1ccc(-c2[nH]ncc2Oc2ccccc2OCC)c(O)c1	i	95	i	i	i	i
CCOc1ccc(NS(=O)(=O)c2ccc(N)cc2)cc1	nt	nt	nt	nt	nt	i
N#CC(C#N)=c1ccc2c(c1)N1C3=C(CCCC3)CC3CCCCC31N=2 (stereo not given)	i	82	i	i	i	i
O=C(CCCN1CCOCC1)c1ccc2c(c1)OCCO2	i	i	i	i	i	i
CC(O)c1c(OCc2ccccc2)ncnc1OCc1ccccc1 (stereo not given)	i	66	i	i	i	i
CC(C)(C)c1ccc(CNc2cc(N3CCCCC3)ccc2[N+](=O)[O-])cc1	nt	nt	i	nt	nt	nt
Cc1cc(C)c(C#N)c(N2CCN(CCOc3ccc(Cl)cc3)CC2)n1	i	100	nt	i	i	i
CCOc1ccc2nc(NC(=O)C3CCCN(S(=O)(=O)c4cccs4)C3)sc2c1 (stereo not given)	nt	63	nt	nt	i	i
CCC1C(=O)C(C)(C)C(=O)OC1c1ccc(OC)c(OC)c1 (stereo not given)	nt	nt	i	nt	nt	nt
SMILES	M1 agonist	tolC growth inh	BAP1 inh	M1 antag	Hsp90 block	E coli WT exp
COc1cc(CC(=O)Nc2nccs2)cc(OC)c1OC	i	i	i	i	i	i
CS(=O)c1nc(-c2ccc(Br)cc2)cc(-c2ccccc2)c1C#N (stereo not given)	i	95	i	i	i	i
CCCCCCCCCCCCCCSCC(=O)O	nt	nt	+	nt	i	nt
CCCOc1ccc(-c2[nH]ncc2Oc2ccccc2)c(O)c1	nt	nt	i	nt	nt	nt
COc1ccc(CCNC(=O)CSc2nnc(-c3ccc(F)cc3)o2)cc1OC	i	i	i	i	i	i
Cc1ccc(S(=O)(=O)N2CCN(C(=O)CCC(=O)N3CCc4ccccc43)CC2)cc1	i	i	nt	-3.3	nt	nt
